ChEMBL document CHEMBL3526106, “Cytochrome P450 regulation by α-tocopherol in Pxr-null and PXR-humanized mice” (Drug Metab Dispos, 2013)

Assays:
Parameters in all cases: dose 500 mg/kg
Mus musculus [1] = test: Effect on Ugt1a1 gene expression in male PXR null mouse liver at 500 mg/kg for 7 to 14 days dosed through vitamin E-deficient base diet by qPCR method; format: ADME, organism-based; settings: in vivo, po
How it was run: (§1)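 Male mice on vitamin E deficient diet, switched at eight weeks to the same diet with 500 mg/kg DL-α-tocopheryl acetate (controls kept deficient); killed at nine or 10 weeks, livers flash frozen. Hepatic mRNA by SYBR Green qPCR with 25 ng cDNA and 150 nM primers, triplicate reactions; comparative threshold cycle method against β-actin, fold change versus deficient diet; mean ± SEM, two-tailed t-test.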

Cyp2c55 = test: Induction of Cyp2c55 gene expression in male PXR-humanized mouse liver at 500 mg/kg for 7 to 14 days dosed through vitamin E-deficient base diet by qPCR method; format: ADME, organism-based; settings: po, read-out: FC; how it was run: as §1
Mus musculus [2] = test: Induction of Cyp4f15 gene expression in wild type mouse liver at 500 mg/kg for 7 to 14 days dosed through vitamin E-deficient base diet by qPCR method; format: ADME, organism-based; settings: in vivo, po
How it was run: (§2)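 Male mice (wild-type, Pxr-null, hPXR; NCI-bred) on vitamin E-deficient diet from 3 weeks of age; at 8 weeks half switched to same base diet supplemented with 500 mg/kg DL-α-tocopheryl acetate, rest kept deficient. Livers harvested at 9 and 10 weeks. qPCR: 25 ng cDNA, 150 nM each primer, SYBR Green, triplicate; comparative Ct vs β-actin; fold change enriched vs deficient diet; mean ± SEM, two-tailed unpaired t-test.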

Mus musculus [3] = test: Effect on Ugt2b34 gene expression in wild type mouse liver at 500 mg/kg for 7 to 14 days dosed through vitamin E-deficient base diet by qPCR method; format: ADME, organism-based; settings: in vivo, po; how it was run: as §1
Mus musculus [4] = test: Effect on Ugt1a6a gene expression in male PXR-humanized mouse liver at 500 mg/kg for 7 to 14 days dosed through vitamin E-deficient base diet by qPCR method; format: ADME, organism-based; settings: in vivo, po; how it was run: as §1
Mus musculus [5] = test: Effect on Ugt1a7c gene expression in wild type mouse liver at 500 mg/kg for 7 to 14 days dosed through vitamin E-deficient base diet by qPCR method; format: ADME, organism-based; settings: in vivo, po; how it was run: as §1
Mus musculus [6] = test: Induction of Cyp4f15 gene expression in male PXR-humanized mouse liver at 500 mg/kg for 7 to 14 days dosed through vitamin E-deficient base diet by qPCR method; format: ADME, organism-based; settings: in vivo, po; how it was run: as §2
Mus musculus [7] = test: Effect on Ugt1a10 gene expression in male PXR-humanized mouse liver at 500 mg/kg for 7 to 14 days dosed through vitamin E-deficient base diet by qPCR method; format: ADME, organism-based; settings: in vivo, po; how it was run: as §1
Mus musculus [8] = test: Drug metabolism in male wild type mouse assessed as urinary alpha-carboxyethylhydroxychroman glycine level at 500 mg/kg for 7 to 14 days dosed through vitamin E-deficient base diet by UPLC-ESI-QTOFMS method based metabolomics analysis; format: ADME, organism-based, Urine; settings: in vivo, po
Mus musculus [9] = test: Induction of Cyp4f18 gene expression in wild type mouse liver at 500 mg/kg for 7 to 14 days dosed through vitamin E-deficient base diet by qPCR method; format: ADME, organism-based; settings: in vivo, po; how it was run: as §2
Mus musculus [10] = test: Effect on Ugt1a10 gene expression in male PXR null mouse liver at 500 mg/kg for 7 to 14 days dosed through vitamin E-deficient base diet by qPCR method; format: ADME, organism-based; settings: in vivo, po; how it was run: as §1
Mus musculus [11] = test: Effect on Ugt1a1 gene expression in wild type mouse liver at 500 mg/kg for 7 to 14 days dosed through vitamin E-deficient base diet by qPCR method; format: ADME, organism-based; settings: in vivo, po; how it was run: as §1
Cyp2c37 = test: Induction of Cyp2c37 gene expression in male PXR-humanized mouse liver at 500 mg/kg for 7 to 14 days dosed through vitamin E-deficient base diet by qPCR method; format: ADME, organism-based; settings: po, read-out: FC; how it was run: as §1
Mus musculus [12] = test: Drug metabolism in male PXR-humanized mouse assessed as urinary alpha-carboxymethylbutylhydroxychroman glucuronide level at 500 mg/kg for 7 to 14 days dosed through vitamin E-deficient base diet by UPLC-ESI-QTOFMS method based metabolomics analysis; format: ADME, organism-based, Urine; settings: in vivo, po
How it was run: (§3)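 Male mice from three weeks of age on vitamin E deficient diet; at eight weeks, 24 h predose urine in metabolic cages, then half switched to the same diet supplemented with 500 mg/kg DL-α-tocopheryl acetate. 24 h urine collected at nine and 10 weeks. Urinary metabolites quantitated by UPLC-MRM on triple-quadrupole MS against authentic standards and calibration curves, normalized to urinary creatinine (µmol/mmol creatinine); mean ± SEM, two-tailed unpaired t-test.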

Mus musculus [13] = test: Effect on Ugt1a6b gene expression in male PXR-humanized mouse liver at 500 mg/kg for 7 to 14 days dosed through vitamin E-deficient base diet by qPCR method; format: ADME, organism-based; settings: in vivo, po; how it was run: as §1
Mus musculus [14] = test: Effect on Ugt1a7c gene expression in male PXR-humanized mouse liver at 500 mg/kg for 7 to 14 days dosed through vitamin E-deficient base diet by qPCR method; format: ADME, organism-based; settings: in vivo, po; how it was run: as §1
Mus musculus [15] = test: Effect on Ugt1a9 gene expression in male PXR-humanized mouse liver at 500 mg/kg for 7 to 14 days dosed through vitamin E-deficient base diet by qPCR method; format: ADME, organism-based; settings: in vivo, po; how it was run: as §1
Mus musculus [16] = test: Drug metabolism in male PXR null mouse assessed as urinary alpha-carboxyethylhydroxychroman glycine level at 500 mg/kg for 7 to 14 days dosed through vitamin E-deficient base diet by UPLC-ESI-QTOFMS method based metabolomics analysis; format: ADME, organism-based, Urine; settings: in vivo, po; how it was run: as §3
Mus musculus [17] = test: Induction of Cyp4f16 gene expression in wild type mouse liver at 500 mg/kg for 7 to 14 days dosed through vitamin E-deficient base diet by qPCR method; format: ADME, organism-based; settings: in vivo, po; how it was run: as §2
Mus musculus [18] = test: Induction of Cyp4f13 gene expression in male PXR null mouse liver at 500 mg/kg for 7 to 14 days dosed through vitamin E-deficient base diet by qPCR method; format: ADME, organism-based; settings: in vivo, po; how it was run: as §2
Mus musculus [19] = test: Induction of Cyp3a11 gene expression in male PXR-humanized mouse liver at 500 mg/kg for 7 to 14 days dosed through vitamin E-deficient base diet by qPCR method; format: ADME, organism-based; settings: in vivo, po; how it was run: as §2
Mus musculus [20] = test: Induction of Cyp2c39 gene expression in male PXR-humanized mouse liver at 500 mg/kg for 7 to 14 days dosed through vitamin E-deficient base diet by qPCR method; format: ADME, organism-based; settings: in vivo, po; how it was run: as §1
Mus musculus [21] = test: Induction of Cyp4f14 gene expression in wild type mouse liver at 500 mg/kg for 7 to 14 days dosed through vitamin E-deficient base diet by qPCR method; format: ADME, organism-based; settings: in vivo, po; how it was run: as §2
Mus musculus [22] = test: Induction of Cyp4f13 gene expression in male PXR-humanized mouse liver at 500 mg/kg for 7 to 14 days dosed through vitamin E-deficient base diet by qPCR method; format: ADME, organism-based; settings: in vivo, po; how it was run: as §2
Mus musculus [23] = test: Effect on Ugt2b5 gene expression in male PXR-humanized mouse liver at 500 mg/kg for 7 to 14 days dosed through vitamin E-deficient base diet by qPCR method; format: ADME, organism-based; settings: in vivo, po; how it was run: as §1
Mus musculus [24] = test: Induction of Cyp3a11 gene expression in male wild type mouse liver at 500 mg/kg for 7 to 14 days dosed through vitamin E-deficient base diet by qPCR method; format: ADME, organism-based; settings: in vivo, po; how it was run: as §2
Mus musculus [25] = test: Drug metabolism in male wild type mouse assessed as urinary alpha-carboxymethylbutylhydroxychroman glucuronide level at 500 mg/kg for 7 to 14 days dosed through vitamin E-deficient base diet by UPLC-ESI-QTOFMS method based metabolomics analysis; format: ADME, organism-based, Urine; settings: in vivo, po
Mus musculus [26] = test: Induction of Cyp4f15 gene expression in male PXR null mouse liver at 500 mg/kg for 7 to 14 days dosed through vitamin E-deficient base diet by qPCR method; format: ADME, organism-based; settings: in vivo, po; how it was run: as §2
Mus musculus [27] = test: Effect on Ugt2b5 gene expression in wild type mouse liver at 500 mg/kg for 7 to 14 days dosed through vitamin E-deficient base diet by qPCR method; format: ADME, organism-based; settings: in vivo, po; how it was run: as §1

`CC(=O)Oc1c(C)c(C)c2c(c1C)CCC(C)(CCCC(C)CCCC(C)CCCC(C)C)O2` (racemic) [alpha-TOCHOPHERYL ACETATE] was tested, and the Activity (Mus musculus [1]) was “Not Active”, the fold induction (Cyp2c55) was 2.9 and the Activity (Mus musculus [2]) was “Not Active”. The Activity (Mus musculus [3]) was “Not Active”, the Activity (Mus musculus [4]) was “Not Active” and the Activity (Mus musculus [5]) was “Not Active”. For the same molecule, the Activity (Mus musculus [6]) was “Not Active”, the Activity (Mus musculus [7]) was “Not Active” and the Drug metabolism (Mus musculus [8]) was “metabolite_detected”. The Activity (Mus musculus [9]) was “Not Active”, the Activity (Mus musculus [10]) was “Not Active” and the Activity (Mus musculus [11]) was “Not Active”. For the same molecule, the fold induction (Cyp2c37) was 2, the Drug metabolism (Mus musculus [12]) was “metabolite_detected” and the Activity (Mus musculus [13]) was “Not Active”. The Activity (Mus musculus [14]) was “Not Active”, the Activity (Mus musculus [15]) was “Not Active” and the Drug metabolism (Mus musculus [16]) was “metabolite_detected”. For the same molecule, the Activity (Mus musculus [17]) was “Not Active”, the Activity (Mus musculus [18]) was “Not Active” and the Activity (Mus musculus [19]) was “Not Active”. The Activity (Mus musculus [20]) was “Not Active”, the Activity (Mus musculus [21]) was “Not Active” and the Activity (Mus musculus [22]) was “Not Active”. For the same molecule, the Activity (Mus musculus [23]) was “Not Active”, the Activity (Mus musculus [24]) was “Active” and the Drug metabolism (Mus musculus [25]) was “metabolite_detected”. The Activity (Mus musculus [26]) was “Not Active” and the Activity (Mus musculus [27]) was “Not Active”.
